ChEMBL document CHEMBL1122008, “Lipophilic 5'-(alkyl phosphate) esters of 1-beta-D-arabinofuranosylcytosine and its N4-acyl and 2,2'-anhydro-3'-O-acyl derivatives as potential prodrugs” (1982)

Tests used:
Assay type in all cases: functional
Mus musculus [1] = assay: Antitumor activity against L1210 leukemia in mice (Average 7-day weight change (%)) at the dose of 1000 mg/kg
How it was run: (§1)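 Male B6D2F1J mice, groups of five to nine, inoculated ip with 10^5 L1210 cells on day 0. Drug treatment started day 1 on qd×5 or q4d(2,6) schedule. Vehicles: ara-C in sterile water; the n-butyl phosphate ester in 0.05 M pH 7.4 potassium phosphate buffer; others as suspensions in 0.4% Tween 80/0.5% low-density CMC/0.9% benzyl alcohol/0.9% saline. Mice weighed days 1 and 7; 7-day weight change given as g/mouse and %.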

Mus musculus [2] = assay: Antitumor activity against L1210/ara-C leukemia in mice (Average 7-day weight change) at the dose of 50 mg/kg
How it was run: (§2)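 Male B6D2F1J mice, groups of 5–9, inoculated ip with 10^5 L1210/ara-C cells on day 0. Dosing began day 1 on a qd×5 or q4d(2,6) schedule. Ara-C was given in sterile water, the n-butyl phosphate ester in 0.05 M pH 7.4 potassium phosphate buffer, and others as suspensions in 0.4% Tween 80/0.5% CMC/0.9% benzyl alcohol/0.9% saline. Mice were weighed on days 1 and 7; 7-day change given in g and %.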

Mus musculus [3] = assay: Antitumor activity against L1210 leukemia in mice (Percent increase in life span.) at the dose of 200 mg/kg
How it was run: (§3)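 Male B6D2F1J mice, groups of 5–9, inoculated ip with 10^5 L1210 cells on day 0. Dosing starts day 1 on a qd×5 or q4d(2,6) schedule. Vehicles are sterile water, pH 7.4 0.05 M potassium phosphate buffer, or 0.4% Tween 80/0.5% CMC/0.9% benzyl alcohol/0.9% saline. %ILS = (T/C − 1)×100 from median survival. Weights taken days 1 and 7.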

Mus musculus [4] = assay: Antitumor activity against L1210 leukemia in mice (Average 7-day weight change (%)) at the dose of 50 mg/kg; how it was run: as §1
Mus musculus [5] = assay: Antitumor activity against L1210 leukemia in mice (Average 7-day weight change) at the dose of 100 mg/kg; how it was run: as §1
Mus musculus [6] = assay: Antitumor activity against L1210/ara-C leukemia in mice (Percent increase in life span.) at the dose of 500 mg/kg
How it was run: (§4)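 Same protocol as the L1210 assay, but with 10^5 kinase-deficient L1210/ara-C cells inoculated ip into male B6D2F1J mice (groups of 5–9) on day 0. Treatment begins day 1, qd×5 or q4d(2,6). %ILS = (T/C − 1)×100 using median survival times of treated and control groups. Body weight recorded days 1 and 7.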

Mus musculus [7] = assay: Antitumor activity against L1210/ara-C leukemia in mice (Average 7-day weight change) at the dose of 500 mg/kg; how it was run: as §2
Mus musculus [8] = assay: Antitumor activity against L1210 leukemia in mice (Average weight per mouse on day 1.) at the dose of 250 mg/kg
How it was run: (§5)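 Male B6D2F1J mice (5–9 per group) received 10^5 L1210 cells i.p. on day 0 and drug from day 1, given qd×5 or q4d(2,6). Vehicles were sterile water, 0.05 M potassium phosphate pH 7.4, or 0.4% Tween 80/0.5% CMC/0.9% benzyl alcohol/0.9% saline. Read-out is average body weight per mouse (g) on day 1.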

Mus musculus [9] = assay: Antitumor activity against L1210/ara-C leukemia in mice (Percent increase in life span.) at the dose of 50 mg/kg; how it was run: as §4
Mus musculus [10] = assay: Antitumor activity against L1210/ara-C leukemia in mice (Average 7-day weight change (%)) at the dose of 100 mg/kg
How it was run: (§6)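 Male B6D2F1J mice (5–9 per group) were given 10^5 L1210/ara-C cells i.p. on day 0, with treatment from day 1 on qd×5 or q4d(2,6). Vehicles were sterile water, pH 7.4 0.05 M phosphate buffer, or a Tween 80/CMC/benzyl alcohol saline suspension. Weights were taken on days 1 and 7; change is expressed in g/mouse and as a percentage.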

Mus musculus [11] = assay: Antitumor activity against L1210/ara-C leukemia in mice (Average 7-day weight change) at the dose of 100 mg/kg; how it was run: as §6
Mus musculus [12] = assay: Antitumor activity against L1210 leukemia in mice (Average weight per mouse on day 1.) at the dose of 50 mg/kg; how it was run: as §5
Mus musculus [13] = assay: Antitumor activity against L1210 leukemia in mice (Average 7-day weight change) at the dose of 200 mg/kg; how it was run: as §1
Mus musculus [14] = assay: Antitumor activity against L1210 leukemia in mice (Average weight per mouse on day 1.) at the dose of 100 mg/kg; how it was run: as §5
Mus musculus [15] = assay: Antitumor activity against L1210/ara-C leukemia in mice (Percent increase in life span.) at the dose of 100 mg/kg; how it was run: as §4
Mus musculus [16] = assay: Antitumor activity against L1210 leukemia in mice (Average weight per mouse on day 1.) at the dose of 1000 mg/kg; how it was run: as §5
Mus musculus [17] = assay: Antitumor activity against L1210 leukemia in mice (Average 7-day weight change) at the dose of 1000 mg/kg; how it was run: as §1
Mus musculus [18] = assay: Antitumor activity against L1210 leukemia in mice (Average weight per mouse on day 1.) at the dose of 500 mg/kg; how it was run: as §5
Mus musculus [19] = assay: Antitumor activity against L1210/ara-C leukemia in mice (Average 7-day weight change (%)) at the dose of 250 mg/kg; how it was run: as §6
Mus musculus [20] = assay: Antitumor activity against L1210 leukemia in mice (Average 7-day weight change) at the dose of 250 mg/kg; how it was run: as §1
Mus musculus [21] = assay: Antitumor activity against L1210 leukemia in mice (Average 7-day weight change) at the dose of 50 mg/kg; how it was run: as §1
Mus musculus [22] = assay: Antitumor activity against L1210/ara-C leukemia in mice (Percent increase in life span.) at the dose of 1000 mg/kg; how it was run: as §4
Mus musculus [23] = assay: Antitumor activity against L1210 leukemia in mice (Average weight per mouse on day 1.) at the dose of 200 mg/kg; how it was run: as §5
Mus musculus [24] = assay: Antitumor activity against L1210/ara-C leukemia in mice (Average 7-day weight change (%)) at the dose of 500 mg/kg; how it was run: as §6
Mus musculus [25] = assay: Antitumor activity against L1210/ara-C leukemia in mice (Average 7-day weight change) at the dose of 250 mg/kg; how it was run: as §6
Mus musculus [26] = assay: Antitumor activity against L1210 leukemia in mice (Average 7-day weight change) at the dose of 500 mg/kg; how it was run: as §1
Mus musculus [27] = assay: Antitumor activity against L1210 leukemia in mice (Percent increase in life span.) at the dose of 100 mg/kg; how it was run: as §3
Mus musculus [28] = assay: Antitumor activity against L1210 leukemia in mice (Average 7-day weight change (%)) at the dose of 250 mg/kg; how it was run: as §1
Mus musculus [29] = assay: Antitumor activity against L1210 leukemia in mice (Percent increase in life span.) at the dose of 1000 mg/kg; how it was run: as §3
Mus musculus [30] = assay: Antitumor activity against L1210/ara-C leukemia in mice (Average weight per mouse on day 1.) at the dose of 100 mg/kg; how it was run: as §2
Mus musculus [31] = assay: Antitumor activity against L1210/ara-C leukemia in mice (Average weight per mouse on day 1.) at the dose of 250 mg/kg; how it was run: as §2
Mus musculus [32] = assay: Antitumor activity against L1210/ara-C leukemia in mice (Average 7-day weight change) at the dose of 200 mg/kg; how it was run: as §6

SMILES: Nc1ccn([C@@H]2O[C@H](CO)[C@@H](O)[C@@H]2O)c(=O)n1 [CYTARABINE]
- Weight change (Mus musculus [1]): 3%
- Weight change (Mus musculus [2]): 0.8 g mouse-1
- ILS at 200 mg/kg (Mus musculus [3]): 112%
- Weight change (Mus musculus [4]): 0%
- Weight change (Mus musculus [5]): -1 g mouse-1
- ILS at 500 mg/kg (Mus musculus [6]): 12%
- Weight change (Mus musculus [7]): 3.8 g mouse-1
- Average weight (Mus musculus [8]): 21.4 g mouse-1
- ILS at 50 mg/kg (Mus musculus [9]): 0%
- Weight change (Mus musculus [10]): -4%
- Weight change (Mus musculus [11]): -1.1 g mouse-1
- Average weight (Mus musculus [12]): 24 g mouse-1
- Weight change (Mus musculus [13]): -1.6 g mouse-1
- Average weight (Mus musculus [14]): 22.4 g mouse-1
- ILS at 100 mg/kg (Mus musculus [15]): -13%
- Average weight (Mus musculus [16]): 24 g mouse-1
- Weight change (Mus musculus [17]): 0.8 g mouse-1
- Average weight (Mus musculus [18]): 22.6 g mouse-1
- Weight change (Mus musculus [19]): 20%
- Weight change (Mus musculus [20]): 1.4 g mouse-1
- Weight change (Mus musculus [21]): 0.2 g mouse-1
- ILS at 1000 mg/kg (Mus musculus [22]): 0%
- Average weight (Mus musculus [23]): 22.6 g mouse-1
- Weight change (Mus musculus [24]): 19%
- Weight change (Mus musculus [25]): 4 g mouse-1
- Weight change (Mus musculus [26]): 0.4 g mouse-1
- ILS at 100 mg/kg (Mus musculus [27]): 100%
- Weight change (Mus musculus [28]): 7%
- ILS at 1000 mg/kg (Mus musculus [29]): 87%
- Average weight (Mus musculus [30]): 24 g mouse-1
- Average weight (Mus musculus [31]): 19.4 g mouse-1
- Weight change (Mus musculus [32]): -3.1 g mouse-1
